One may read the half-life as the time needed for the level to fall by half in the phase considered. Low readings indicate fast loss, high ones slow loss. What is called AUC(0-t) is the area under the concentration-time curve up to a stated or last time point. For orientation: AUC(0-inf) means the area under the concentration-time curve extrapolated to infinity. High values mean more exposure, low ones less exposure. The term clearance denotes the rate of elimination divided by the concentration. In general, MRT inf refers to a mean duration of stay, worked out from the concentration-time curve. What is called solubility is the concentration that dissolves in the medium under given conditions. Low readings indicate little dissolved substance, high ones much dissolved substance. The IC50 is the point on the concentration scale where inhibition reaches its midpoint. High values mean a need for much substance, low ones inhibition by little substance. By EC50 is commonly meant the concentration needed to bring the measured effect to its halfway point.

Some results are limits rather than exact numbers.

T1 sequence (Q86WV6 whole entry, the tested form may be a part): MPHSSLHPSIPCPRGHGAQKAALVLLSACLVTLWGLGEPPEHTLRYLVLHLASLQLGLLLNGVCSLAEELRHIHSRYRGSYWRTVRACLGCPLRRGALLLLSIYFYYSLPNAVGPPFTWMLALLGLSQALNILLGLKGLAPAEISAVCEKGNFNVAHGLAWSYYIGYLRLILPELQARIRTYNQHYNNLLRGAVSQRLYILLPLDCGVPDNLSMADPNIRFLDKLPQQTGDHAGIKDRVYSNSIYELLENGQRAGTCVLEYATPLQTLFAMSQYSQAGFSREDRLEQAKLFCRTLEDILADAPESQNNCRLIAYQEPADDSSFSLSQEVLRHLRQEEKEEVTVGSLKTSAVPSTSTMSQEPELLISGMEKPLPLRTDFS
Sequence of Voltage-gated inwardly rectifying potassium channel KCNH2 (Q12809 whole entry): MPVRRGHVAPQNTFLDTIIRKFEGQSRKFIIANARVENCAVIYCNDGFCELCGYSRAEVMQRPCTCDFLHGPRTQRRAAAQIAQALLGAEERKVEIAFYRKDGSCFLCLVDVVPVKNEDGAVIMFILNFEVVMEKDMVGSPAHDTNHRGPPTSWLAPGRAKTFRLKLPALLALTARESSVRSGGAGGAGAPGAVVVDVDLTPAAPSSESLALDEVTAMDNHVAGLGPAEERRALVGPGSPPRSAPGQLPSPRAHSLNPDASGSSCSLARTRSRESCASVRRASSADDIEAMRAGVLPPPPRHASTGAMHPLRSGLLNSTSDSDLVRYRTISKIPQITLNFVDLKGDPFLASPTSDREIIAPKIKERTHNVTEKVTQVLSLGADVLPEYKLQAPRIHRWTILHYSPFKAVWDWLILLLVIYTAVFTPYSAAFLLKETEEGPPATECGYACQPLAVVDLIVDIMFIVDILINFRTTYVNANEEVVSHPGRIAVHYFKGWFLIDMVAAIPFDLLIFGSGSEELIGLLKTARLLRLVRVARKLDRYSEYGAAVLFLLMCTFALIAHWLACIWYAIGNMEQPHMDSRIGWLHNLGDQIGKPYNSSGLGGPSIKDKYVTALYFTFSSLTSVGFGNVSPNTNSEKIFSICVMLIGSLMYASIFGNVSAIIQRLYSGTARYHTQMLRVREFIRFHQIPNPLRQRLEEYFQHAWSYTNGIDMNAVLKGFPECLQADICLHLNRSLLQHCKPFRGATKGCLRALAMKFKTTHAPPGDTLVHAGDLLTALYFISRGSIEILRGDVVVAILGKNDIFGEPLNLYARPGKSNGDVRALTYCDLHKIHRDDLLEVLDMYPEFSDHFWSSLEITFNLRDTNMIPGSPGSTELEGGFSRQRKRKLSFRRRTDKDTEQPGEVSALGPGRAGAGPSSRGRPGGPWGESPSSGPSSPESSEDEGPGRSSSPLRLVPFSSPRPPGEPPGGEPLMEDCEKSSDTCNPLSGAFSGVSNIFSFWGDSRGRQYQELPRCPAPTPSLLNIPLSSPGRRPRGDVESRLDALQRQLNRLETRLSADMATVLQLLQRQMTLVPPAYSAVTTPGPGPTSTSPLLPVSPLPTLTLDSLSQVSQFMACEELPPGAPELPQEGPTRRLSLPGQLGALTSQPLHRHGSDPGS

The first data set deals with T1, Stimulator of interferon genes protein (Homo sapiens, UniProt Q86WV6). Nature of the data set: Activation of human STING (139 to 379 residues) expressed in THP1-Blue ISG cells at 10 uM incubated for 24 hrs by quanti-blue SEAP reporter gene assay relative to control. The data set is classed as cell-based. The settings on record: filed as activator. Summed up:
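THP1-Blue-ISG cells (1 × 10⁵/well) treated for 24 h; single-concentration screen at 10 μM. SEAP ISG reporter in 20 μL supernatant read with QUANTI-Blue at 650 nm. Activation given as fold over control, averaging at least two experiments.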
Take `CCn1nc(C)cc1C(=O)/N=c1\[nH]c2cc(-c3ncn[nH]3)cc(OC)c2n1CCCCn1/c(=N/C(=O)c2cc(C)nn2CC)[nH]c2cc(C(N)=O)cc(OCCCN3CCOCC3)c21`: the fold change (FC) is 1.28.
With `CCn1nc(C)cc1CCc1nc2cc(C(N)=O)cc(OC)c2n1C/C=C/Cn1c(CCc2cc(C)nn2CC)nc2cc(C(N)=O)cc(OCCCN3CCOCC3)c21`, the fold change (FC) is 0.95.
Same read-out and setting: then `CCn1nc(C)cc1C(=O)/N=c1\[nH]c2cc(-c3ncn[nH]3)cc(OC)c2n1C/C=C/Cn1/c(=N/C(=O)c2cc(C)nn2CC)[nH]c2cc(C(N)=O)cc(OCCCO)c21`, with 16.7; and `COc1cc(C(N)=O)cc2nc(C(=O)CCC(=O)O)n(C/C=C/Cn3c(C(=O)CCC(=O)O)nc4cc(C(N)=O)cc(OCCCN5CCOCC5)c43)c12`, with 9; and `CCn1nc(C)cc1C(=O)/N=c1\[nH]c2cc(-c3ncn[nH]3)cc(OC)c2n1C/C=C/Cn1/c(=N/C(=O)c2cc(C)nn2CC)[nH]c2cc(C(N)=O)c3c(c21)OCCO3`, with 1.58.
On the same count and under the same terms, then `CCn1nc(C)cc1C(=O)/N=c1\[nH]c2cc(-c3ncn[nH]3)cc(OC)c2n1C/C=C/Cn1/c(=N/C(=O)c2cc(C)nn2CC)[nH]c2cc(C#N)cc(OCCCN3CCOCC3)c21`, with 11.1; and `CCn1nc(C)cc1C(=O)/N=c1\[nH]c2cc(-c3ncc[nH]3)cc(OC)c2n1C/C=C/Cn1/c(=N/C(=O)c2cc(C)nn2CC)[nH]c2cc(-c3ncc[nH]3)cc(OCCCN3CCOCC3)c21`, with 1.22.
On the same count and under the same terms, then `CCn1nc(C)cc1C(=O)/N=c1\[nH]c2cc(-c3ncn[nH]3)cc(OC)c2n1C/C=C/Cn1/c(=N/C(=O)c2cc(C)nn2CC)[nH]c2cc(C(N)=O)c3ccoc3c21`, with 17; and `CCn1nc(C)cc1C(=O)/N=c1\[nH]c2cc(-c3nc(C)n[nH]3)cc(OC)c2n1C/C=C/Cn1/c(=N/C(=O)c2cc(C)nn2CC)[nH]c2cc(C(N)=O)cc(OCCCN3CCOCC3)c21`, with 18.8.
In the case of `CCn1nc(C)cc1C(=O)/N=c1\[nH]c2cc(-c3ncn[nH]3)cc(OC)c2n1C/C=C/Cn1/c(=N/C(=O)c2cc(C)nn2CC)[nH]c2cc(-c3ncn[nH]3)cc(OCCCN3CCOCC3)c21`, the fold change (FC) stood at 4.9.

A further data set addresses T2, Stimulator of interferon genes protein (Mus musculus) (UniProt Q3TBT3).
T2 sequence (whole entry): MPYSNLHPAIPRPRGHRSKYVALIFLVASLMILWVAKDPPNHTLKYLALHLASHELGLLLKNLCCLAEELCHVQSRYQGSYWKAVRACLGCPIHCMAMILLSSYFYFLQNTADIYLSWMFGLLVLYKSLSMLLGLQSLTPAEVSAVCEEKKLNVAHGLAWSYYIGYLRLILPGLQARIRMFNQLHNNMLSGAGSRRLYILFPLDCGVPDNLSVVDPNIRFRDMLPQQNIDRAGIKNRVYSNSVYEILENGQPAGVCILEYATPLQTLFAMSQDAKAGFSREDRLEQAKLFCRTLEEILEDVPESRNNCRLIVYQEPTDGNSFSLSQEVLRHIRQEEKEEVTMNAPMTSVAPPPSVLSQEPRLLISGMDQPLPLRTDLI
In words: Activation of mouse STING expressed in RAW-Lucia ISG cells at 50 uM incubated for 24 hrs by quanti-blue SEAP reporter gene assay relative to control. The data set is classed as cell-based. The settings on record: filed as activator. (In general: Reporter assays use an easily measured gene product as a stand-in for the process of interest.)
With `CCn1nc(C)cc1C(=O)/N=c1\[nH]c2cc(-c3ncn[nH]3)cc(OC)c2n1CCCCn1/c(=N/C(=O)c2cc(C)nn2CC)[nH]c2cc(C(N)=O)cc(OCCCN3CCOCC3)c21`, the fold change (FC) was determined as 1.2.
Consider `COc1cc(C(N)=O)cc2nc(C(=O)CCC(=O)O)n(C/C=C/Cn3c(C(=O)CCC(=O)O)nc4cc(C(N)=O)cc(OCCCN5CCOCC5)c43)c12`, for which the fold change (FC) turned out to be 1.4.
With `CCn1nc(C)cc1C(=O)/N=c1\[nH]c2cc(-c3ncn[nH]3)cc(OC)c2n1C/C=C/Cn1/c(=N/C(=O)c2cc(C)nn2CC)[nH]c2cc(C(N)=O)c3c(c21)OCCO3`, the fold change (FC) was found to be 1.1.
Same read-out and setting: next, `CCn1nc(C)cc1C(=O)/N=c1\[nH]c2cc(-c3ncn[nH]3)cc(OC)c2n1C/C=C/Cn1/c(=N/C(=O)c2cc(C)nn2CC)[nH]c2cc(C(N)=O)c3ccoc3c21`: 1.14.

Tested on in the next data set: not listed separately
Nature of the data set: Half life in rat at 1 mg/kg, iv. In kind it is ADME, organism-based. Conditions: in vivo.
The compound `CCn1nc(C)cc1C(=O)Nc1nc2cc(C(N)=O)cc(OC)c2n1C/C=C/Cn1c(NC(=O)c2cc(C)nn2CC)nc2cc(C(N)=O)cc(OCCCN3CCOCC3)c21` [listing 1 of 2 here] gave a half-life of 68.4 min.

Tested on in a further data set: not listed separately
Nature of the data set: AUClast in rat at 1 mg/kg, iv. In kind it is ADME, organism-based. Details: time 0 - last, route intravenous, dose 1 mg/kg. The settings on record: in vivo.
Consider `CCn1nc(C)cc1C(=O)Nc1nc2cc(C(N)=O)cc(OC)c2n1C/C=C/Cn1c(NC(=O)c2cc(C)nn2CC)nc2cc(C(N)=O)cc(OCCCN3CCOCC3)c21` [listing 1 of 2 here], for which the AUC(0-t) was determined as 657 ng·h/mL.

Tested on in the next data set: not listed separately
Nature of the data set: Observed AUCinfinity in rat at 1 mg/kg, iv. Conditions: in vivo. In kind it is ADME, organism-based. Also on record: time infinity, route intravenous, dose 1 mg/kg.
For the compound `CCn1nc(C)cc1C(=O)Nc1nc2cc(C(N)=O)cc(OC)c2n1C/C=C/Cn1c(NC(=O)c2cc(C)nn2CC)nc2cc(C(N)=O)cc(OCCCN3CCOCC3)c21` [listing 1 of 2 here], the AUC(0-inf) was 666 ng·h/mL.

Tested on in another data set: not listed separately
In words: Observed clearance in rat at 1 mg/kg, iv. The data set is classed as ADME, organism-based. The settings on record: in vivo.
On to `CCn1nc(C)cc1C(=O)Nc1nc2cc(C(N)=O)cc(OC)c2n1C/C=C/Cn1c(NC(=O)c2cc(C)nn2CC)nc2cc(C(N)=O)cc(OCCCN3CCOCC3)c21` [listing 1 of 2 here], for which the clearance was determined as 26 mL/min/kg.

Tested on in a further data set: not listed separately
In words: Observed MRT infinity in rat at 1 mg/kg, iv. In kind it is ADME, organism-based. Conditions: in vivo.
With `CCn1nc(C)cc1C(=O)Nc1nc2cc(C(N)=O)cc(OC)c2n1C/C=C/Cn1c(NC(=O)c2cc(C)nn2CC)nc2cc(C(N)=O)cc(OCCCN3CCOCC3)c21` [listing 1 of 2 here], the MRT inf was 38 min.

Tested on in a further data set: not listed separately
In words: Observed volume of distribution at steady state in rat at 1 mg/kg, iv. In kind it is ADME, organism-based. The settings on record: in vivo, read-out: Vdss.
Take `CCn1nc(C)cc1C(=O)Nc1nc2cc(C(N)=O)cc(OC)c2n1C/C=C/Cn1c(NC(=O)c2cc(C)nn2CC)nc2cc(C(N)=O)cc(OCCCN3CCOCC3)c21` [listing 1 of 2 here]: the Vd was 0.965 L/kg.

Tested on in a further data set: not listed separately
In words: Solubility of the compound. The data set is classed as physicochemical.
Details: not given
For the compound `CCn1nc(C)cc1C(=O)/N=c1\[nH]c2cc(-c3ncn[nH]3)cc(OC)c2n1C/C=C/Cn1/c(=N/C(=O)c2cc(C)nn2CC)[nH]c2cc(C(N)=O)cc(OCCCN3CCOCC3)c21.Cl.Cl.Cl`, the solubility is 71.3 mg/mL.

Another data set concerns the target Voltage-gated inwardly rectifying potassium channel KCNH2 (Homo sapiens, UniProt Q12809). In words: Inhibition of human ERG.
Details: not given
For `CCn1nc(C)cc1C(=O)/N=c1\[nH]c2cc(-c3ncn[nH]3)cc(OC)c2n1C/C=C/Cn1/c(=N/C(=O)c2cc(C)nn2CC)[nH]c2cc(C(N)=O)cc(OCCCN3CCOCC3)c21.Cl.Cl.Cl`, the IC50 was more than 40 µM.
On the same count and under the same terms, then `CCn1nc(C)cc1C(=O)Nc1nc2cc(C(N)=O)cc(OC)c2n1C/C=C/Cn1c(NC(=O)c2cc(C)nn2CC)nc2cc(C(N)=O)cc(OCCCN3CCOCC3)c21` [listing 2 of 2 here], with more than 40 µM.

The next data set deals with T1, Stimulator of interferon genes protein. Nature of the data set: Activation of human STING expressed in THP1-Dual cells incubated for 24 hrs by secreted luciferase reporter gene assay.
Details: not given
Turning to `CCn1nc(C)cc1C(=O)/N=c1\[nH]c2cc(-c3ncn[nH]3)cc(OC)c2n1C/C=C/Cn1/c(=N/C(=O)c2cc(C)nn2CC)[nH]c2cc(C(N)=O)cc(OCCCO)c21`, a half-maximal effect (EC50) was put at 2.66 µM.
On the same count and under the same terms, then `CCn1nc(C)cc1C(=O)/N=c1\[nH]c2cc(-c3ncn[nH]3)cc(OC)c2n1C/C=C/Cn1/c(=N/C(=O)c2cc(C)nn2CC)[nH]c2cc(C#N)cc(OCCCN3CCOCC3)c21`, with 26 µM; and `CCn1nc(C)cc1C(=O)/N=c1\[nH]c2cc(-c3nc(C)n[nH]3)cc(OC)c2n1C/C=C/Cn1/c(=N/C(=O)c2cc(C)nn2CC)[nH]c2cc(C(N)=O)cc(OCCCN3CCOCC3)c21`, with 2.55 µM.

Another data set has as its target T3, Stimulator of interferon genes protein (Mus musculus, UniProt Q3TBT3).
T3 sequence (Q3TBT3 whole entry): T2 sequence (whole entry)
Nature of the data set: Activation of mouse STING expressed in RAW-Lucia ISG cells incubated for 24 hrs by secreted luciferase reporter gene assay.
Details: not given
In turn, `CCn1nc(C)cc1C(=O)/N=c1\[nH]c2cc(-c3ncn[nH]3)cc(OC)c2n1C/C=C/Cn1/c(=N/C(=O)c2cc(C)nn2CC)[nH]c2cc(C(N)=O)cc(OCCCO)c21` had an EC50 of more than 50 µM.
Still for that read-out and setting: next, `CCn1nc(C)cc1C(=O)/N=c1\[nH]c2cc(-c3ncn[nH]3)cc(OC)c2n1C/C=C/Cn1/c(=N/C(=O)c2cc(C)nn2CC)[nH]c2cc(C#N)cc(OCCCN3CCOCC3)c21`: more than 50 µM; `CCn1nc(C)cc1C(=O)/N=c1\[nH]c2cc(-c3nc(C)n[nH]3)cc(OC)c2n1C/C=C/Cn1/c(=N/C(=O)c2cc(C)nn2CC)[nH]c2cc(C(N)=O)cc(OCCCN3CCOCC3)c21`: more than 50 µM.

For the next data set, the target named is T2, Stimulator of interferon genes protein (Mus musculus). Nature of the data set: Activation of mouse STING expressed in RAW-Lucia ISG cells at 50 uM incubated for 24 hrs by QUANTI-Luc luciferase reporter gene assay relative to control. The settings on record: filed as activator.
As to `CCn1nc(C)cc1CCc1nc2cc(C(N)=O)cc(OC)c2n1C/C=C/Cn1c(CCc2cc(C)nn2CC)nc2cc(C(N)=O)cc(OCCCN3CCOCC3)c21`, the fold change (FC) amounted to 0.9.
Still for that read-out and setting: next, `CCn1nc(C)cc1C(=O)/N=c1\[nH]c2cc(-c3ncn[nH]3)cc(OC)c2n1C/C=C/Cn1/c(=N/C(=O)c2cc(C)nn2CC)[nH]c2cc(C(N)=O)cc(OCCCO)c21`: 0.96; `CCn1nc(C)cc1C(=O)/N=c1\[nH]c2cc(-c3ncn[nH]3)cc(OC)c2n1C/C=C/Cn1/c(=N/C(=O)c2cc(C)nn2CC)[nH]c2cc(C#N)cc(OCCCN3CCOCC3)c21`: 1.34; `CCn1nc(C)cc1C(=O)/N=c1\[nH]c2cc(-c3ncc[nH]3)cc(OC)c2n1C/C=C/Cn1/c(=N/C(=O)c2cc(C)nn2CC)[nH]c2cc(-c3ncc[nH]3)cc(OCCCN3CCOCC3)c21`: 1.21.
Regarding `CCn1nc(C)cc1C(=O)/N=c1\[nH]c2cc(-c3nc(C)n[nH]3)cc(OC)c2n1C/C=C/Cn1/c(=N/C(=O)c2cc(C)nn2CC)[nH]c2cc(C(N)=O)cc(OCCCN3CCOCC3)c21`, the fold change (FC) is 0.92.
In the case of `CCn1nc(C)cc1C(=O)/N=c1\[nH]c2cc(-c3ncn[nH]3)cc(OC)c2n1C/C=C/Cn1/c(=N/C(=O)c2cc(C)nn2CC)[nH]c2cc(-c3ncn[nH]3)cc(OCCCN3CCOCC3)c21`, the fold change (FC) stood at 1.18.

These data come from ChEMBL document CHEMBL4808161, “Structure-Activity Relationship Study of Amidobenzimidazole Analogues Leading to Potent and Systemically Administrable Stimulator of Interferon Gene (STING) Agonists” (J Med Chem, 2021).
